Screening results from PubChem.
TAAR1 agonist = agonists of human TAAR1 | CHO RD-HGA16 TAAR1, Fluo-8 calcium fluorescence; vehicle wells 0%, saturating PEA agonist 100% | Q96RJ0 | hit rate 0.99% among 360,000 | activation, % at 3 µM;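 active means activation above the mean activation of all test compounds in the run plus 3 SD, cut at about 38% in these data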
Target sequence (Q96RJ0 whole entry, looked up): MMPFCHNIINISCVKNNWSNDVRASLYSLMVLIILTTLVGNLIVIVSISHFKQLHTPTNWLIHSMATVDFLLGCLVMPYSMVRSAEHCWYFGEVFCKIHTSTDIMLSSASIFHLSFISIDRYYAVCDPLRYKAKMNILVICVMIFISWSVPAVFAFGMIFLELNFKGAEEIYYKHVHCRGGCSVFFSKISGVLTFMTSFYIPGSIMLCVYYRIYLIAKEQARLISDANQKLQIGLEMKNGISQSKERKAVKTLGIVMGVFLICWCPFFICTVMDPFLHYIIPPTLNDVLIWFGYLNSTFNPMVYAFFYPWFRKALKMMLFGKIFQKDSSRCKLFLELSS
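System: CHO RD-HGA16 cells carrying human TAAR1 plus Gα16; Incubation: 17-24 h seeding, 75 min 37 °C dye, 30 min RT; Measured by: Fluo-8 fluorescence, 5 s baseline then 140 s kinetic read; Control set: DMSO and PEA EC100; Replication: single well for each compound.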
CHRM4 PAM = potentiates acetylcholine response at human M4 receptor; P08173; CHO-K1 hM4/Gqi5, Fluo-8 calcium fluorescence, ACh EC20; 0% = ACh EC20, 100% = maximal ACh; activation, % at 3 µM; hit rate 0.4% among 360,000;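 active means activation above its plate's cutoff, the mean activation of sample wells plus 3 SD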
TAAR1 antagonist = antagonists of human TAAR1 | CHO RD-HGA16 TAAR1, Fluo-8 calcium fluorescence, antagonist | Q96RJ0 | hit rate 1.5% among 360,000 | AID 624466 | inhibition, % at 3 µM;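 active means inhibition above a per-plate cutoff, the mean inhibition of test compounds on that plate plus 3 SD, cut at about 49% in these data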
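test system = CHO RD-HGA16 cells bearing hTAAR1 | replication = singlicate | controls = DMSO-only wells and EC80 β-PEA-stimulated wells | reagent = EC80 β-phenethylamine stimulus | read-out basis = percent inhibition of PEA-evoked calcium signal, max/basal emission ratio | schedule = seeding 17-24 h prior, 75-min 37 °C, 30-min RT dye loading | signal = kinetic Fluo-8 calcium fluorescence measurement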
M4 antag = CHRM4 antagonism in calcium assay. inhibition, % at 3 µM. CHO-hM4 cells, ACh EC80, Fluo-8 calcium fluorescence. P08173. hit rate 0.73% among 360,000;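 active means inhibition above its plate's cutoff, the mean inhibition of sample wells plus 3 SD, cut at about 27% in these data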
M4 ag = agonists of human muscarinic M4 receptor (CHRM4); CHO-K1 hM4/Gqi5, Fluo-8 calcium fluorescence; vehicle 0%, full acetylcholine response 100%; activation, % at 3 µM; P08173; AID 624127; hit rate 0.14% among 360,000;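 active means activation above the run mean over all test wells plus 3 SD, cut at about 32% in these data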;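 further: peak over basal fluorescence ratio per well then scaled between controls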
nonsel antag count = nonselective antagonist in TAAR1 antagonist counter-screen | shares compounds with TAAR1 antagonist | counterscreen cell line, calcium fluorescence, antagonist mode | inhibition, % at 3 µM | hit rate 77% among 2,400 | AID 651780; in the data active means inhibition above about 22%;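 further: CHO-Ga16 host cells stimulated with ATP at an EC80 level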
TAAR1 antag conf = confirmation of human TAAR1 antagonists; shares compounds with TAAR1 antagonist; TAAR1-expressing cells, fluorescence antagonist read-out; inhibition, % at 3 µM; hit rate 40% among 2,400; AID 651785; in the data active means inhibition above about 49%;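 further: CHO-Ga16 host cells challenged with agonist PEA near its EC80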
Ga16 nonsel ag = nonselective Ga16 agonism, counter-screen; shares compounds with TAAR1 antagonist; Ga16-expressing cells, calcium fluorescence, agonist counterscreen; activation, % at 3 µM; hit rate 18% among 2,400; AID 651953; in the data active means activation above about 12%
TAAR1 ag count = TAAR1 agonism, antagonist counter-screen | shares compounds with TAAR1 antagonist | hTAAR1 cell line, fluorescence activation, agonist mode | activation, % at 3 µM | hit rate 2% among 2,400 | AID 651955; in the data active means activation above about 37%;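 further: CHO cells stably expressing TAAR1 with calcium dye readout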
Of the large screens only hits and unclear results are named; the others gave an inactive call (follow-up assays come after a bar, where shown). Hits are enriched below; roughly 3% of the tested compounds scored in any of these assays.

COc1ccc(C2CC(=O)C(c3ccc4ccccc4c3)=CN2Cc2ccccc2)cc1 (stereo unspecified)	none (no result: CHRM4 PAM, M4 antag, M4 ag)
CCOC(=O)C1CCCN(C(=O)c2cc(-c3ccco3)nc3ccccc23)C1 (stereo unspecified)	none
O=C(CCN1C(=O)/C(=C\c2ccccc2Cl)SC1=S)Nc1cccnc1	TAAR1 antagonist 50 | nonsel antag count 48 | TAAR1 antag conf 69 | Ga16 nonsel ag 18 | TAAR1 ag count inactive
Cc1nc2ccc(NC(=O)c3ccc(S(=O)(=O)N(C)c4ccccc4)cc3)cc2s1	TAAR1 antagonist 59 | nonsel antag count 33 | TAAR1 antag conf 53 | Ga16 nonsel ag inactive | TAAR1 ag count inactive
CSc1nncc(-c2ccc(F)c(F)c2)n1	none
CCCN(C(=O)C1CCCN(c2ncnc3c2nc2n3CCCCC2)C1)c1ccccc1C (stereo unspecified)	none (no result: CHRM4 PAM, M4 antag, M4 ag)
CC1C(=O)N(Cc2cn(CCC3OCCO3)nn2)CCS(=O)(=O)N1Cc1ccc(-c2ccc(Cl)c(Cl)c2)cc1 (stereo unspecified)	TAAR1 antagonist 75 | nonsel antag count 38 | TAAR1 antag conf inactive | Ga16 nonsel ag 15 | TAAR1 ag count inactive
O=C(Nc1ccc2cn[nH]c2c1)c1c(Cl)cccc1Cl	none
COc1ccc(-n2c(C)cc(-c3cn4cccc(C)c4n3)c2C)cc1	none
CCc1c(-c2ccc(F)cc2F)ncn1CCc1ccccc1OC	none (no result: CHRM4 PAM, M4 antag, M4 ag)
O=C(NC(Cc1ccccc1)C(=O)N1CCc2ccccc2C1)c1ccccc1 (stereo unspecified)	TAAR1 antagonist 55 | nonsel antag count 26 | TAAR1 antag conf inactive | Ga16 nonsel ag inactive | TAAR1 ag count inactive
COc1ccccc1NS(=O)(=O)c1ccc2oc(SC(C)C(=O)N3CCNC3=O)nc2c1 (stereo unspecified)	TAAR1 antagonist 74, M4 ag 32 | nonsel antag count 40 | TAAR1 antag conf 52 | Ga16 nonsel ag 16 | TAAR1 ag count inactive
CNC(=O)CSc1nnc(-c2cccc(S(=O)(=O)N3CCOCC3)c2)n1-c1ccc(F)cc1	none
O=C(c1cnc(N2CCN(c3ncccn3)CC2)c2ccccc12)N1CCN(c2ncccn2)CC1	TAAR1 antagonist 59 | nonsel antag count 32 | TAAR1 antag conf 49 | Ga16 nonsel ag inactive | TAAR1 ag count inactive
CN(C(=O)c1cnc(N2CCN(c3ncccn3)CC2)c2ccccc12)c1ccc(Cl)cc1	TAAR1 antagonist 51 | nonsel antag count inactive | TAAR1 antag conf inactive | Ga16 nonsel ag inactive | TAAR1 ag count inactive
Cc1cc2cc3c(cc2nc1SCc1ccccn1)OCCO3	none
COc1ccc(/C=N/Nc2nc(-c3cccnc3)nc3ccccc23)cc1OC	TAAR1 antagonist 72 | nonsel antag count 29 | TAAR1 antag conf 51 | Ga16 nonsel ag inactive | TAAR1 ag count inactive
COc1ccccc1CNC(=O)Cc1csc(NC(=O)Nc2ccccc2OC)n1	TAAR1 antagonist 61 | nonsel antag count 31 | TAAR1 antag conf 54 | Ga16 nonsel ag inactive | TAAR1 ag count inactive
C=CCC[C@@H](Cc1ccc(F)cc1)C(=O)OC[C@H](C)NC(=O)[C@H](CC=C)CC(=O)N(CCO)Cc1ccccc1	TAAR1 antagonist 71 | nonsel antag count 27 | TAAR1 antag conf inactive | Ga16 nonsel ag inactive | TAAR1 ag count inactive
Fc1cccc(-c2c(-c3ccccc3)ncc3cc(F)ccc23)c1	TAAR1 antagonist 72 | nonsel antag count inactive | TAAR1 antag conf inactive | Ga16 nonsel ag inactive | TAAR1 ag count inactive
CCc1c(C#N)c(SCCC(=O)Nc2ccc(F)cc2)nc2c1C(=O)CC(C)(C)C2	TAAR1 antagonist 74 | nonsel antag count 33 | TAAR1 antag conf 72 | Ga16 nonsel ag inactive | TAAR1 ag count inactive
COc1ccc2c(c1)CCc1c(C(=O)NCc3ccc(F)cc3)noc1-2	none
COc1cc(C(O)c2nc(-c3ccccc3OC)cs2)ccc1F (stereo unspecified)	none
O=C1N/C(=C/c2ccc(Br)cc2)C(O)=C1C=NCc1ccccc1	TAAR1 antagonist 105 | nonsel antag count inactive | TAAR1 antag conf inactive | Ga16 nonsel ag inactive | TAAR1 ag count inactive
COc1ccc(CNC(=O)Cc2csc(NC(=O)Nc3ccccc3OC)n2)cc1	TAAR1 antagonist 56 | nonsel antag count inactive | TAAR1 antag conf inactive | Ga16 nonsel ag inactive | TAAR1 ag count inactive
C=CC[C@@H](CC(=O)N(CCO)Cc1ccccc1)C(=O)N[C@H](COC(=O)[C@@H](CC=C)Cc1ccc(F)cc1)Cc1ccccc1	TAAR1 antagonist 75, M4 antag 31 | nonsel antag count 27 | TAAR1 antag conf inactive | Ga16 nonsel ag inactive | TAAR1 ag count inactive
COC(=O)[C@]12C[C@H](CC(=O)N3CCC(c4ccccc4)CC3)C(=O)N(Cc3ccccc3)C1=C[C@H](C1CCCC1)O[C@@H]2C	none (no result: CHRM4 PAM, M4 antag, M4 ag)
COC(=O)c1c(-c2ccc(OC)cc2)oc2ccc(-c3cc(OC)c(OC)c(OC)c3)cc12	TAAR1 antagonist 58 | nonsel antag count inactive | TAAR1 antag conf inactive | Ga16 nonsel ag inactive | TAAR1 ag count inactive
Cc1cc(C)cc(-n2c(C)cc(/C=N/NC(=O)c3ccncc3)c2C)c1	none
COc1cc(-c2[nH]nc3c2C(c2ccoc2)C(C#N)=C(N)O3)cc(OC)c1OC (stereo unspecified)	TAAR1 antagonist 74 | nonsel antag count 34 | TAAR1 antag conf 57 | Ga16 nonsel ag inactive | TAAR1 ag count inactive
C/C(=N\Nc1cc(C)nc(-c2ccccc2O)n1)c1ccccc1	none
CC(C)[C@@H]1NC(=O)[C@@H]2CSCCS(=O)(=O)N2C1=O	none (no result: CHRM4 PAM, M4 antag, M4 ag)
CC(C)(C)OC(=O)N[C@@H](Cc1ccccc1)c1nnc(S(=O)(=O)Cc2ccccc2)o1	none (no result: CHRM4 PAM, M4 antag, M4 ag)
N=C1/C(=C\c2ccc(-c3cc(Cl)cc(Cl)c3)o2)C(=O)N=C2SC=C(c3ccccc3)N12	none
COc1ccc(-c2nc(C(=O)NCC3CCCO3)cc3c2[nH]c2ccccc23)cc1 (stereo unspecified)	TAAR1 antagonist 67 | nonsel antag count 25 | TAAR1 antag conf inactive | Ga16 nonsel ag inactive | TAAR1 ag count inactive
COc1ccc(NS(=O)(=O)c2cc(NC(=O)c3cc(=O)c4ccccc4o3)ccc2OC)cc1	TAAR1 antagonist 64 | nonsel antag count 27 | TAAR1 antag conf 53 | Ga16 nonsel ag inactive | TAAR1 ag count inactive
CCN(CCC(=O)Nc1cc(OC)ccc1OC)Cc1ccccc1	none (no result: CHRM4 PAM, M4 antag, M4 ag)
CCCCCCn1nc(C(=O)OCC(=O)c2c(N)n(C)c(=O)n(C)c2=O)c2ccccc2c1=O	TAAR1 antagonist 78 | nonsel antag count 36 | TAAR1 antag conf 53 | Ga16 nonsel ag inactive | TAAR1 ag count inactive
Cc1cc(N/C(=C\C(=O)c2ccccc2)c2ccccc2)ccc1Br	none (no result: CHRM4 PAM, M4 antag, M4 ag)
